Rows were chosen to be rich in hits. Some 5.9% of all compounds tested hit in one or more screens of this group.
T cruzi growth-1 = T. cruzi intracellular proliferation inhibitors, primary screen, cell-based, beta-gal Tulahuen parasites, NIH3T3 host, luminescence; T. cruzi beta-gal in NIH3T3, GalScreen luminescence, 90 h; AID 624255, 2012; 5.9% of 77,000 active; inhibition, % at 8.34 µM;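 active = mean inhibition above about 93%, with at least 55% of replicates each passing it, limit read from the data, passing the limit was not always enough; inconclusive = only one of those two conditions holds; inactive = neither condition holds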
GASC1 inh = inhibitors of GASC-1 (KDM4C) histone demethylase, primary screen, biochemical, single concentration HTS; Lysine-specific demethylase 4C (Homo sapiens), Q9H3R0; GST-KDM4C 2-372, H3K9me3 peptide, LANCE TR-FRET; inhibition, % at 12.5 µM; 0.15% of 96,000 active;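 active = mean replicate inhibition above about 25%, with at least 55% of replicates also reaching it, limit read from the data, passing the limit was not always enough; inconclusive = only one of those two conditions met; inactive = neither condition met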
Target sequence (Q9H3R0 2-372 limits assumed): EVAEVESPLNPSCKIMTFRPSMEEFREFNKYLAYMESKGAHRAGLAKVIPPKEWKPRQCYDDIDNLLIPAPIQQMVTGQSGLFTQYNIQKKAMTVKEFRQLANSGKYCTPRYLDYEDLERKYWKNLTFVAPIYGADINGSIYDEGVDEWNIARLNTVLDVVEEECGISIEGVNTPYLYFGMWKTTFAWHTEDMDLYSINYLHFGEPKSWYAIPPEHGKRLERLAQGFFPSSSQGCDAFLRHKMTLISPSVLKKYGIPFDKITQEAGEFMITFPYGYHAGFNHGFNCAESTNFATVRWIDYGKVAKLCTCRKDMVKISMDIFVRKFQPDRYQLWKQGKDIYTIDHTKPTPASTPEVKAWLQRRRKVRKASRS
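System – N-terminal GST-fused human GASC-1 (KDM4C) fragment, residues 2-372 · Input – enzyme final amount 10 nM · Technique – LANCE TR-FRET, Eu antibody, ULight-streptavidin, EDTA, ex 340 nm, em 618/671 nm · Medium – HEPES buffer, pH 7.5, plus ascorbate · Incubation – enzyme reaction 30 min, then detection 60 min, both room temperature · Reagent – H3K9me3 peptide with Fe(II)/2OG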
Pf Dd2 inh = P. falciparum Dd2 growth inhibitors, primary screen, SYBR Green fluorescence, single dose replicates | 72 h; stronger effect = lower value | activity change, % at 10 µM | 2.3% of 94,000 active; in the data active = activity change below about -80%; inconclusive = no clear call, values can overlap the other calls
IDH1 mut inh = inhibitors of IDH1 R132H reductase, primary screen, biochemical, plate reader, single point; Isocitrate dehydrogenase [NADP] cytoplasmic (Homo sapiens), O75874; diaphorase/resazurin fluorescence, 60 min; inhibition, % at 10 µM; 0.18% of 70,000 active; in the data active = inhibition above about 34%; inconclusive = no clear call, values can overlap the other calls; inactive = below about 11%;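 note: 0% = DMSO and 100% = no enzyme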
T cruzi growth-2 = T. cruzi intracellular proliferation inhibitors, confirmation, cell-based, NIH3T3 host, beta-gal parasite, luminescence, cherry-pick; T. cruzi beta-gal in NIH3T3, GalScreen luminescence, 90 h; shares compounds with T cruzi growth-1; 72% of 5,600 active; AID 651739, 2012; inhibition, % at 8.35 µM;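 active = mean replicate inhibition above about 95% and at least 55% of replicates individually reaching it, limit read from the data; inconclusive = only one of the two criteria is met; inactive = neither criterion is met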
T cruzi growth-3 = inhibitors of intracellular T. cruzi replication, confirmation, NIH3T3 host cells, beta-gal parasites, cherry-pick, set 2; shares compounds with T cruzi growth-1; T. cruzi beta-gal in NIH3T3, GalScreen luminescence, 90 h; inhibition, % at 2.09 µM; 21% of 5,600 active; AID 651740, 2012;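 active = mean inhibition above about 95%, with at least 55% of replicates also reaching it, limit read from the data; inconclusive = meets just one of the two conditions; inactive = meets neither condition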;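 note: plate controls were neutral control median for no effect and positive control median for full effect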
3T3 cytotox = cytotoxicity in mouse NIH/3T3 fibroblasts, confirmation, cytotoxicity control for T. cruzi proliferation inhibitor project, cell-based, cherry-pick, single point | cytotoxicity (signal decrease), % at 8.35 µM | AID 651742, 2012 | NIH/3T3 viability, CellTiter-Glo ATP luminescence, 90 h | 14% of 5,600 active | shares compounds with T cruzi growth-1;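 active = mean signal decrease across replicates above about 35% based on untreated-well scatter, with enough replicates individually passing, limit read from the data; inconclusive = no rule stated though some were filed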;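 note: 0% = median of neutral control wells and 100% = median of positive control wells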
NIH3T3 tox 2 = NIH/3T3 fibroblast cytotoxicity, confirmation, cytotoxicity control, cell-based, cherry-pick, single point, set 2 | shares compounds with T cruzi growth-1 | NIH/3T3 viability, CellTiter-Glo ATP luminescence, 90 h | inhibition, % at 24.9 µM | 56% of 5,600 active;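 active = mean loss of cell viability signal at or above a set limit, and enough replicates individually reaching it; inconclusive = meets only the mean limit or only the replicate share; inactive = meets neither condition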;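 note: 0% = median of neutral control wells and 100% = median of positive control wells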
* = called active by the depositor.

For C=CCNC(=O)[C@H]1[C@@H]2C(=O)O[C@@H](c3ccccc3)[C@@H](c3ccccc3)N2[C@@H](c2ccc(OCCO)cc2)[C@]12C(=O)Nc1ccc(C#CCNC(N)=O)cc12 the results were IDH1 mut inh 0.
Cc1ccc2nc(-c3cccnc3)cc(C(=O)Nc3ccc(S(=O)(=O)NC(C)(C)C)cc3)c2c1 was read as IDH1 mut inh 0.
For CC(C)NC(=O)N1CCCCN2[C@H](C1)[C@H](c1ccc(C#CC3CC3)cc1)[C@@H]2CO the results were T cruzi growth-1 36, GASC1 inh 1 and Pf Dd2 inh 0.
`N#C[C@H]1[C@@H](c2ccc(C#CC3CCCCC3)cc2)[C@H](CO)N1C(=O)Cc1ccccn1` gave T cruzi growth-1 100*, GASC1 inh -1, Pf Dd2 inh -34, T cruzi growth-2 101*, T cruzi growth-3 104*, 3T3 cytotox -33 and NIH3T3 tox 2 81*.
`CN(C)C(=O)c1cccc(-c2ccc3c(c2)[C@H]2[C@H](CCN2C(=O)C2CCCC2)[C@H](CO)N3)c1` gave GASC1 inh 5 and Pf Dd2 inh -75.
CCCN(CCC)CC1CCCCN1CCNC(=O)N1c2ccccc2C(=O)Nc2cccnc21 (stereo unspecified) was read as IDH1 mut inh -1.
`CC(C)CC#Cc1ccc([C@H]2[C@@H](CO)N3CCCCN(C(=O)NC4CCCC4)C[C@@H]23)cc1` gave T cruzi growth-1 118*, GASC1 inh 0, Pf Dd2 inh 2, T cruzi growth-2 110*, T cruzi growth-3 79, 3T3 cytotox 19 and NIH3T3 tox 2 104*.
`N#C[C@H]1[C@H](c2ccc(C#Cc3ccccc3F)cc2)[C@@H](CO)N1C(=O)c1cccnc1` gave T cruzi growth-1 inconclusive, GASC1 inh 0, Pf Dd2 inh -38, T cruzi growth-2 105*, T cruzi growth-3 69, 3T3 cytotox 4 and NIH3T3 tox 2 5.
For N#C[C@H]1[C@@H](c2ccc(C#CC3CCCC3)cc2)[C@H](CO)N1S(=O)(=O)c1ccccc1 the results were T cruzi growth-1 88, GASC1 inh -2 and Pf Dd2 inh -46.
Cc1ccc(S(=O)(=O)N2C(=O)CCC2C(=O)Nc2ccc(I)cc2)cc1 (stereo unspecified) was read as IDH1 mut inh 2.
Screening C[C@@H]1CCCCO[C@@H](CN(C)CC2CCCCC2)[C@@H](C)CN([C@H](C)CO)C(=O)c2cc(NC(=O)Nc3ccccc3)ccc2O1 returned T cruzi growth-1 103*, GASC1 inh -2, Pf Dd2 inh -65, IDH1 mut inh 1, T cruzi growth-2 105*, T cruzi growth-3 97*, 3T3 cytotox 13 and NIH3T3 tox 2 57*.
Screening C[C@@H]1CN([C@@H](C)CO)C(=O)c2cc(NS(=O)(=O)c3ccc(Cl)cc3)ccc2O[C@@H](C)CCCCO[C@H]1CN(C)C(=O)CCC(F)(F)F returned T cruzi growth-1 42, GASC1 inh 1 and Pf Dd2 inh -5.
For COc1ccccc1NC(=O)CSC1CC(=O)N(c2ccc(I)cc2)C1=O (stereo unspecified) the results were IDH1 mut inh 0.
`O=C(c1ccccc1)N1CC[C@@H]2[C@@H](CO)Nc3ccc(C#Cc4ccccc4F)cc3[C@@H]21` gave T cruzi growth-1 101*, GASC1 inh 1, Pf Dd2 inh -53, T cruzi growth-2 106*, T cruzi growth-3 71, 3T3 cytotox -5 and NIH3T3 tox 2 96*.
Cc1cccc(OCC(=O)Nc2c[nH]c(=O)[nH]c2=O)c1C was read as IDH1 mut inh 1.
C[C@@H]1CCCCO[C@@H](CN(C)S(=O)(=O)c2ccc(F)cc2)[C@@H](C)CN([C@@H](C)CO)C(=O)c2cc(NC(=O)Nc3ccc(C(F)(F)F)cc3)ccc2O1 was read as T cruzi growth-1 93, GASC1 inh -1 and Pf Dd2 inh -79.
O=C(C[C@H]1CC[C@@H](NC(=O)Nc2cc(F)ccc2F)[C@H](CO)O1)Nc1ccc(-c2ccccc2)cc1 was read as T cruzi growth-1 132*, GASC1 inh -2, Pf Dd2 inh -7, IDH1 mut inh 0, T cruzi growth-2 106*, T cruzi growth-3 75, 3T3 cytotox 23 and NIH3T3 tox 2 32*.
`COc1ccc(S(=O)(=O)N(C)C[C@H]2OCCCC[C@H](C)Oc3ccc(NS(=O)(=O)c4cccs4)cc3C(=O)N([C@@H](C)CO)C[C@@H]2C)cc1` gave T cruzi growth-1 107*, GASC1 inh 1, Pf Dd2 inh -71, T cruzi growth-2 112*, T cruzi growth-3 33, 3T3 cytotox -8 and NIH3T3 tox 2 -8.
`Cc1ccc(S(=O)(=O)N(C)C[C@@H]2OCCCC[C@@H](C)Oc3ccc(NS(=O)(=O)c4ccc(Cl)cc4)cc3C(=O)N([C@@H](C)CO)C[C@@H]2C)cc1` gave T cruzi growth-1 110*, GASC1 inh 0, Pf Dd2 inh -57, T cruzi growth-2 100*, T cruzi growth-3 113*, 3T3 cytotox 10 and NIH3T3 tox 2 46*.
`N#Cc1sc2c(c1OC(=O)c1cccs1)c(=O)n(-c1ccccc1)c(=S)n2-c1ccccc1` gave IDH1 mut inh 1.
Screening O=C(N[C@H]1CC[C@@H](CCn2cc(-c3ccccc3F)nn2)O[C@H]1CO)c1ccc2c(c1)OCO2 returned T cruzi growth-1 112*, GASC1 inh -1, Pf Dd2 inh -57, IDH1 mut inh 0, T cruzi growth-2 10, T cruzi growth-3 3, 3T3 cytotox -2 and NIH3T3 tox 2 22.
`COc1ccccc1CNC(=O)C[C@H]1C[C@@H]2c3cc(NC(=O)Nc4ccc(C(F)(F)F)cc4)ccc3O[C@@H]2[C@@H](CO)O1` gave T cruzi growth-1 140*, GASC1 inh -3, Pf Dd2 inh inconclusive, IDH1 mut inh 1, T cruzi growth-2 110*, T cruzi growth-3 101*, 3T3 cytotox 0 and NIH3T3 tox 2 14.
